Data on two compounds can be found in ChEMBL document CHEMBL4706642, “Discovery of a Potent Dual Inhibitor of Acetylcholinesterase and Butyrylcholinesterase with Antioxidant Activity that Alleviates Alzheimer-like Pathology in Old APP/PS1 Mice” (J Med Chem, 2021).

Calls of active or inactive are those of the source.

The test system of data set [1] is Mus musculus. Put plainly: Antialzheimer activity in 6 months young APP/PS1 double mutant-transgenic mouse model assessed as amyloid beta42 levels in hippocampus at 2 mg/kg, ip administered thrice a week for 4 weeks by ELISA. The data set is classed as functional, organism-based. The gist of the method: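 Male APP/PS1 mice received 2 mg/kg i.p. in saline (or vehicle), three times weekly for 4 weeks. After the behavioral tests, hippocampus was collected and Aβ40 and Aβ42 were measured with a specific ELISA kit. Mean ± SEM, n = 7 mice per group; one-way ANOVA with Bonferroni post hoc.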
Background: An ELISA detects its analyte on a solid surface through an enzyme-linked reagent.

The subject of data set [2] is Mus musculus. Put plainly: Antialzheimer activity in 6 months young APP/PS1 double mutant-transgenic mouse model assessed as theta burst induced-long term potentiation in CA3 region of hippocampus at 2 mg/kg, ip administered thrice a week for 4 weeks by fluorescence microscopy based electrophysiology method (reference value: 134.1 +/- 13.1 %). The class given is functional.

Data set [3] has as its system Mus musculus. Briefly: Antiinflammatory activity in 6 months young APP/PS1 double mutant-transgenic mouse model assessed as reduction in GFAP level in hippocampus at 2 mg/kg, ip administered thrice a week for 4 weeks by Hoechst staining based immunofluorescence analysis. The data set is classed as functional, organism-based. A digest of the protocol:
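Hippocampal GFAP immunofluorescence with Hoechst nuclear counterstain in male APP/PS1 mice after 2 mg/kg i.p. in saline (or vehicle), three times per week for 4 weeks. Mean ± SEM, n = 4 mice per group; one-way ANOVA with Bonferroni post hoc.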

The test system of data set [4] is Mus musculus. Briefly: Antialzheimer activity in 11 months old APP/PS1 double mutant-transgenic mouse model assessed as time interval at which EPSP-evoked calcium-dependent vesicle release in CA3 region of hippocampus causing short-term plasticity at 2 mg/kg, ip administered thrice a week for 4 weeks measured at 10 ms interval by fluorescence microscopy based electrophysiology method (reference value: 2.05 +/- 0.2 ms). The class given is functional. The gist of the method: (§1)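 Paired-pulse facilitation in hippocampal slices from male APP/PS1 mice dosed i.p. with 2 mg/kg in saline (or vehicle), three times per week for 4 weeks. Two EPSPs were evoked at intervals of 10–200 ms, and the index is the R2/R1 fEPSP slope ratio. Mean ± SEM of 9 slices from 3 mice per group; two-way ANOVA with Bonferroni post hoc.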

For data set [5], the system named is Mus musculus. Briefly: Antialzheimer activity in 6 months young APP/PS1 double mutant-transgenic mouse model assessed as fiber volley amplitude in CA3 region of hippocampus at 2 mg/kg, ip administered thrice a week for 4 weeks followed by stimulation with 1 to 10 uA EPSP by fluorescence microscopy based electrophysiology method (reference value: 0.719 +/- 0.175 mV/ms). The class given is functional. The gist of the method: (§2)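 Hippocampal slices from male APP/PS1 mice given 2 mg/kg i.p. in saline (or saline alone), three times per week for 4 weeks. Input–output curves were built from evoked fEPSP slopes and fiber volley amplitudes, with values taken at the maximum current intensity. Mean ± SEM of 9 slices from 3 mice per group; two-way ANOVA with Bonferroni post hoc.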

Data set [6] concerns Mus musculus. Put plainly: Memory enhancement effect in 6 months young APP/PS1 double mutant-transgenic mouse model at 2 mg/kg, ip administered thrice a week for 4 weeks by memory flexibility text. The data set is classed as functional, organism-based. A digest of the protocol: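 Memory flexibility test in male APP/PS1 mice treated i.p. with 2 mg/kg in saline (or vehicle), three times weekly for 4 weeks. The number of trials to reach criterion was counted on each testing day over 4 days. Mean ± SEM, n = 7 per group; one-way ANOVA with Bonferroni post hoc.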

The subject of data set [7] is Mus musculus. Briefly: Cognitive enhancing effect in 11 months old APP/PS1 double mutant-transgenic mouse model assessed as effect on time spent on moving along the field at 2 mg/kg, ip administered thrice a week for 4 weeks by LOF test. The class given is functional, organism-based. A digest of the protocol:
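Open-field locomotor test in male APP/PS1 mice after 2 mg/kg i.p. in saline (or vehicle), three times per week for 4 weeks. Read-outs were time spent moving and number of crossings of the central area of a transparent cage. Mean ± SEM, n = 7 per group; one-way ANOVA with Bonferroni post hoc.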

For data set [8], the system named is Mus musculus. Briefly: Antialzheimer activity in 6 months young APP/PS1 double mutant-transgenic mouse model assessed as postsynaptic potential in CA3 region of hippocampus at 2 mg/kg, ip administered thrice a week for 4 weeks followed by stimulation with 1 to 10 uA EPSP by fluorescence microscopy based electrophysiology method (reference value: 0.269 +/- 0.072 mV/ms). The class given is functional. A digest of the protocol: as §2

Data set [9] is described as follows: Drug concentration in wild type C57BL6 mouse plasma at 2 mg/kg, ip thrice a week for 2 weeks observed after 4 hrs post last dose by HPLC/MS/MS analysis. The note with it: plasma.
A short description of data set [10]: Drug distribution in wild type C57BL6 mouse liver at 2 mg/kg, ip thrice a week for 2 weeks observed after 4 hrs post last dose by HPLC/MS/MS analysis. The conditions noted are these: in vivo, 336 h. The data set is classed as ADME, organism-based.
Data set [11] concerns Mus musculus. Put plainly: Antialzheimer activity in 6 months young APP/PS1 double mutant-transgenic mouse model assessed as time interval between two EPSPs in CA3 region of hippocampus at 2 mg/kg, ip administered thrice a week for 4 weeks at 10 ms stimulus interval by fluorescence microscopy based electrophysiology method (reference value: 3.18 +/- 0.8 ms). The class given is functional. A digest of the protocol: as §1

Data set [12] in a line: Permeability of the compound in PBS/EtOH buffer (70:30) by PAMPA-BBB assay. The note with it: read-out: permeability. The class given is ADME. A digest of the protocol: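 PAMPA-BBB permeability, reported as Pe in 10⁻⁶ cm s⁻¹, with CNS+ defined as Pe > 5.1. Mean ± SD of three experiments, each in triplicate.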
A general note: PAMPA measures passive passage across an artificial lipid membrane.

Another data set addresses Acetylcholinesterase (Homo sapiens, UniProt P22303). Put plainly: Inhibition of recombinant human AChE using acetylthiocholineiodide as substrate preincubated for 20 mins followed by substrate addition by Ellman's method. The gist of the method: (§3)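 Enzyme was 0.02 U/mL human recombinant AChE or human serum BChE. Non-enzymatic hydrolysis was corrected. IC50 came from a % inhibition vs log[I] regression. Selectivity = IC50 hBChE/IC50 hAChE. Mean ± SEM of ≥2 experiments, each in duplicate/triplicate.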
(Ellman's reagent forms a yellow product with free thiols.)

For a further data set, the target named is Cholinesterase (Homo sapiens, UniProt P06276). Briefly: Inhibition of human serum BChE using butyrylthiocholineiodide as substrate preincubated for 20 mins followed by substrate addition by Ellman's method. The data set is classed as cell-free. A digest of the protocol: as §3
The subject of data set [13] is Mus musculus. Briefly: Antialzheimer activity in 11 months old APP/PS1 double mutant-transgenic mouse model assessed as theta burst induced-long term potentiation in CA3 region of hippocampus at 2 mg/kg, ip administered thrice a week for 4 weeks by fluorescence microscopy based electrophysiology method (reference value: 83.9 +/- 21.1 %). The data set is classed as functional.

The nature of data set [14]: Drug distribution in wild type C57BL6 mouse brain at 2 mg/kg, ip thrice a week for 2 weeks observed after 4 hrs post last dose by HPLC/MS/MS analysis. The data set is classed as ADME, organism-based. The note with it: in vivo, 336 h.
For data set [15], the target named is Beta-secretase 1 (Homo sapiens) (UniProt P56817). Briefly: Inhibition of recombinant human BACE-1 at 1 uM using methoxycoumarin-Ser-Glu-Val-Asn-Leu-Asp-Ala-Glu-Phe-Lys-dinitrophenyl as substrate preincubated for 1 hr followed by substrate addition and measured after 15 mins by fluorescence based assay relative to control. The conditions noted are these: time 75.0 min.

For data set [16], the system named is Mus musculus. Put plainly: Cognitive enhancing effect in 6 months young APP/PS1 double mutant-transgenic mouse model assessed as increase in preference index for object at 2 mg/kg, ip administered thrice a week for 4 weeks by novel object localization test. The data set is classed as functional, organism-based. A digest of the protocol:
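Male APP/PS1 mice received 2 mg/kg i.p. in saline (or vehicle), three times per week for 4 weeks. Preference index = time exploring the relocated or novel object divided by total time exploring both objects. Mean ± SEM, n = 7 per group; one-way ANOVA with Bonferroni post hoc.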

Sequence of Beta-secretase 1 (Homo sapiens) (P56817 whole entry): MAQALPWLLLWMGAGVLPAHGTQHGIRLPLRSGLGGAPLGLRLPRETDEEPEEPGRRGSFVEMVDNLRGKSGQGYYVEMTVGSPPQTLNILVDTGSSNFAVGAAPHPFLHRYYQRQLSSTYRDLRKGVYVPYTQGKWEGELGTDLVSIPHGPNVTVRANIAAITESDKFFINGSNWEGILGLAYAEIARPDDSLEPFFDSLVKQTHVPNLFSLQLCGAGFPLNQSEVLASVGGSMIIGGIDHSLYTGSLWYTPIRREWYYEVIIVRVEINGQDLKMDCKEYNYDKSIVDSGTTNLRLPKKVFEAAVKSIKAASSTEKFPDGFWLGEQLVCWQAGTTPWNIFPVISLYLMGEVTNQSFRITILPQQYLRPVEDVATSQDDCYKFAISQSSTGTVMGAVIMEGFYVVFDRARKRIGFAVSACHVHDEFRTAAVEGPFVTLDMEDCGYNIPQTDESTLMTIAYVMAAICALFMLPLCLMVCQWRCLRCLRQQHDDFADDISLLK
Sequence of Acetylcholinesterase (P22303 whole entry): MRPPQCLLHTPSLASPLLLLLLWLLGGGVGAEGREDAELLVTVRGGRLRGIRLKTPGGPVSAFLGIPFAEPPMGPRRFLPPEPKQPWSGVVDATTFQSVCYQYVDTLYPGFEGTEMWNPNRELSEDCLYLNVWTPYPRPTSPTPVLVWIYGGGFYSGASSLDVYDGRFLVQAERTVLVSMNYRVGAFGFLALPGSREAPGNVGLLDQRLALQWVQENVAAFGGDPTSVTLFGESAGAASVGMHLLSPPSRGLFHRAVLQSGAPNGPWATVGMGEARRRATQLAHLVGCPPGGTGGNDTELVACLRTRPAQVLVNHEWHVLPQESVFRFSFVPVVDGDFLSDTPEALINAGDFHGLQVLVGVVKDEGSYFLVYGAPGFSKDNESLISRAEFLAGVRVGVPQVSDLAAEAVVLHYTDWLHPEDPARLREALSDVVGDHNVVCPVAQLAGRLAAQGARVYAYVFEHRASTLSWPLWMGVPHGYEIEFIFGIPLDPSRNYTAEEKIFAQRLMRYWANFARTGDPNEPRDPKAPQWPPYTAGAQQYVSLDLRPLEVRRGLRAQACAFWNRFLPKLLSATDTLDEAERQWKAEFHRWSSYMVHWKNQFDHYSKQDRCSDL
Sequence of Cholinesterase (P06276 whole entry): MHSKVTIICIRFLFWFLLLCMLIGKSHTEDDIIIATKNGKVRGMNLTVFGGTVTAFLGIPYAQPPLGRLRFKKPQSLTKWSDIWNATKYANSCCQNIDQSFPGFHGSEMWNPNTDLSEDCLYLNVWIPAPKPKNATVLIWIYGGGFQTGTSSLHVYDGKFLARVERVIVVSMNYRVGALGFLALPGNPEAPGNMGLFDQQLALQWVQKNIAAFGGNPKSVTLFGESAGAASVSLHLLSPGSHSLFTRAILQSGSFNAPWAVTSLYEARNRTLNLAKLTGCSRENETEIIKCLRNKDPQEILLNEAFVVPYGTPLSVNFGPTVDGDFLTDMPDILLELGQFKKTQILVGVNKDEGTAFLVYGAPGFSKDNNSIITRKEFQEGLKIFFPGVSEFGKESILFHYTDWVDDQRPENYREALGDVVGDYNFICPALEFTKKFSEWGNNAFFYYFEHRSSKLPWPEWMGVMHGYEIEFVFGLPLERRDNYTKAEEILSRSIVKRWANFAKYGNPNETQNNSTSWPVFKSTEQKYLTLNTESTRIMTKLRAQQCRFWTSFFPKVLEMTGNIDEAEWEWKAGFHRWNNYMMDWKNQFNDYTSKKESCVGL

A word on the IC50: it is the concentration at which inhibition is half-maximal. By inhibition is commonly meant the drop in the measured response relative to a control, in per cent. With `COc1cc(CNC(=O)CCCCCCNc2c3c(nc4cc(Cl)ccc24)CC2C=C(C)CC3C2)ccc1O` (stereo unspecified), the outcome with Mus musculus [1], with Mus musculus [6], in the data set with Mus musculus [7] and in the data set with Mus musculus [16] was inactive. For the same compound, the Activity with Mus musculus [2] came to 275.6%; in the data set on Mus musculus [5] it was 0.399 mV/ms; in the data set with Mus musculus [8] it was 0.262 mV/ms; in the data set on Mus musculus [13] it was 124.3%. Moreover, in the data set with Mus musculus [3], the result was Active. Besides, the Time with Mus musculus [4] came to 2.32 ms; in the data set on Mus musculus [11], 3.44 ms. Also, the concentration at 336 h in data set [9] was under 3000 ng/mL. In addition, the Drug uptake result in data set [10] and in data set [14] was “Active” in each case. Besides, the Papp in data set [12] came out at 17.2 ×10⁻⁶ cm/s. Moreover, the IC50 came out at 0.77 nM on Acetylcholinesterase and 30.6 nM at Cholinesterase. In addition, the inhibition in data set [15] was 7.4%.

In the case of `COc1cc(CNC(=O)Cc2cn(CCCCC3=CC4Cc5nc6cc(Cl)ccc6c(N)c5C(C3)C4)nn2)ccc1O` (stereo unspecified), the outcome with Mus musculus [1], with Mus musculus [3], with Mus musculus [6], in the data set on Mus musculus [7] and with Mus musculus [16] was inactive. Also, the Activity was found to be 397.3% in the data set on Mus musculus [2], 0.738 mV/ms with Mus musculus [5], 0.296 mV/ms with Mus musculus [8] and 111% in the data set on Mus musculus [13]. For the same compound, the Time in the data set on Mus musculus [4] was 1.96 ms; in the data set on Mus musculus [11], 1.93 ms. For the same compound, in data set [9], the concentration at 336 h is 35600 ng/mL. Moreover, the Drug uptake result in [10] and in data set [14] was “Active” each time. Further, the Papp in [12] was determined as 8.8 ×10⁻⁶ cm/s. Besides, the IC50 was 1.06 nM at Acetylcholinesterase and 7.3 nM at Cholinesterase. The inhibition entry in [15] was “inactive”.
